# According to ChEMBL document CHEMBL5724801, “EUbOPEN Chemogenomics Library - Multiplex” (2024):
# “And” between values parts separate entries of the source, which are not always exact repeats. Equal entries are not always repeated.
# Test system: U2OS
# Experiment: Multiplex assay against U2OS
# Assay type: toxicity, cell-based
# Details: human
# Summary of the method: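 With compound added, live cells were imaged on a CQ1 microscope at 37°C and 5% CO2; staining with Hoechst33342, BioTracker Green Microtubule Cytoskeleton Dye, MitoTracker Red and Annexin V Alexa Fluor 680 had been done at seeding. The CellPathfinder machine-learning gating scheme split cells into Hoechst high-intensity objects or normal cells, normal cells into healthy, pyknosed or fragmented nuclei, and pyknosed cells into mitotic or apoptotic. The tubulin, mitochondrial-mass and membrane-permeability phenotypes are per cents of healthy-nucleus cells.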
# [1] = 12 h, 1 µM, compound concentration 1 uM
# [2] = 12 h, 10 µM, compound concentration 10 uM
# [3] = 24 h, 1 µM, compound concentration 1 uM
# [4] = 24 h, 10 µM, compound concentration 10 uM
# [5] = 48 h, 1 µM, compound concentration 1 uM
# [6] = 48 h, 10 µM, compound concentration 10 uM
smiles,measurement,setting,value
COC[C@@H](CC(C)C)NC1=N/C(=C\c2ccc3ncsc3c2)C(=O)N1C,Population Apoptotic (%),[1],55.88% and 33.33%
same,Population Fragmented Nuclei (%),[1],15.5% and 15.08%
same,Population Healthy Nuclei (%),[1],77.48% and 78.21%
same,Population Hoechst High Intensity Objects (%),[1],0.41% and 0%
same,Population Membrane Permeable-Phenotype (%),[1],0.8% and 2.14%
same,Population Mitochondria Different-Phenotype (%),[1],0.27% and 9.29%
same,Population Mitotic Cells (%),[1],44.12% and 66.67%
same,Population Normal (%),[1],99.59% and 100%
same,Population Pyknosed Nuclei (%),[1],7.02% and 6.7%
same,Population Tubulin-Different-Phenotype (%),[1],1.33% and 0%
same,Total Cell Count,[1],486 and 179
same,Population Apoptotic (%),[2],25% and 29.63%
same,Population Fragmented Nuclei (%),[2],47.65% and 84.45%
same,Population Hoechst High Intensity Objects (%),[2],29.32% and 10.96%
same,Population Membrane Permeable-Phenotype (%),[2],4.62% and 2.68%
same,Population Mitotic Cells (%),[2],75% and 70.37%
same,Population Normal (%),[2],70.68% and 89.04%
same,Population Pyknosed Nuclei (%),[2],3.24% and 3.02%
same,Population Tubulin-Different-Phenotype (%),[2],20.13% and 12.5%
same,Total Cell Count,[2],873 and 1004
same,Population Apoptotic (%),[3],67.39% and 47.62%
same,Population Fragmented Nuclei (%),[3],12.71% and 10%
same,Population Healthy Nuclei (%),[3],79.7% and 80.87%
same,Population Hoechst High Intensity Objects (%),[3],0%
same,Population Membrane Permeable-Phenotype (%),[3],0.41% and 0%
same,Population Mitochondria Different-Phenotype (%),[3],0.41% and 6.45%
same,Population Mitotic Cells (%),[3],32.61% and 52.38%
same,Population Normal (%),[3],100%
same,Population Pyknosed Nuclei (%),[3],7.59% and 9.13%
same,Population Tubulin-Different-Phenotype (%),[3],0.83% and 0%
same,Total Cell Count,[3],606 and 230
same,Population Fragmented Nuclei (%),[4],53.16% and 86.53%
same,Population Hoechst High Intensity Objects (%),[4],30.44% and 12.75%
same,Population Membrane Permeable-Phenotype (%),[4],2.98% and 2.22%
same,Population Mitotic Cells (%),[4],91.67% and 75%
same,Population Normal (%),[4],69.56% and 87.25%
same,Population Pyknosed Nuclei (%),[4],4.34% and 3.2%
same,Population Tubulin-Different-Phenotype (%),[4],20% and 8.89%
same,Total Cell Count,[4],795 and 1004
same,Population Apoptotic (%),[5],48.44% and 55.56%
same,Population Fragmented Nuclei (%),[5],12.46% and 10.34%
same,Population Healthy Nuclei (%),[5],81.16% and 82.49%
same,Population Hoechst High Intensity Objects (%),[5],0.69% and 0.79%
same,Population Membrane Permeable-Phenotype (%),[5],1.6% and 0.64%
same,Population Mitochondria Different-Phenotype (%),[5],0% and 3.54%
same,Population Mitotic Cells (%),[5],51.56% and 44.44%
same,Population Normal (%),[5],99.31% and 99.21%
same,Population Pyknosed Nuclei (%),[5],6.38% and 7.16%
same,Population Tubulin-Different-Phenotype (%),[5],0.86% and 0%
same,Total Cell Count,[5],1010 and 380
same,Population Apoptotic (%),[6],42.86% and 52.83%
same,Population Fragmented Nuclei (%),[6],86.99% and 92.61%
same,Population Healthy Nuclei (%),[6],3.8% and 2.78%
same,Population Hoechst High Intensity Objects (%),[6],32.94% and 15.32%
same,Population Membrane Permeable-Phenotype (%),[6],3.85% and 3.12%
same,Population Mitochondria Different-Phenotype (%),[6],0% and 3.12%
same,Population Mitotic Cells (%),[6],57.14% and 47.17%
same,Population Normal (%),[6],67.06% and 84.68%
same,Population Pyknosed Nuclei (%),[6],9.21% and 4.61%
same,Population Tubulin-Different-Phenotype (%),[6],3.85% and 6.25%
same,Total Cell Count,[6],1020 and 1358
CC(/C=C1\SC(=S)N(CCCC(=O)Nc2ccc(C(=O)O)c(O)c2)C1=O)=C\c1ccccc1,Population Apoptotic (%),[1],94% and 100%
same,Population Fragmented Nuclei (%),[1],26% and 12%
same,Population Healthy Nuclei (%),[1],64% and 80%
same,Population Hoechst High Intensity Objects (%),[1],3% and 4%
same,Population Membrane Permeable-Phenotype (%),[1],4% and 3%
same,Population Mitochondria Different-Phenotype (%),[1],1% and 2%
same,Population Mitotic Cells (%),[1],5% and 0%
same,Population Normal (%),[1],96% and 95%
same,Population Pyknosed Nuclei (%),[1],8% and 7%
same,Population Tubulin-Different-Phenotype (%),[1],3% and 0%
same,Total Cell Count,[1],205 and 133
same,Population Apoptotic (%),[2],91% and 72%
same,Population Fragmented Nuclei (%),[2],28% and 16%
same,Population Healthy Nuclei (%),[2],61% and 72%
same,Population Hoechst High Intensity Objects (%),[2],3% and 0%
same,Population Membrane Permeable-Phenotype (%),[2],12% and 4%
same,Population Mitochondria Different-Phenotype (%),[2],2% and 1%
same,Population Normal (%),[2],96% and 100%
same,Population Pyknosed Nuclei (%),[2],9% and 10%
same,Population Tubulin-Different-Phenotype (%),[2],4% and 5%
same,Total Cell Count,[2],241 and 101
same,Population Apoptotic (%),[3],83% and 94%
same,Population Fragmented Nuclei (%),[3],25% and 9%
same,Population Healthy Nuclei (%),[3],64% and 79%
same,Population Hoechst High Intensity Objects (%),[3],3% and 1%
same,Population Membrane Permeable-Phenotype (%),[3],4% and 10%
same,Population Mitochondria Different-Phenotype (%),[3],1%
same,Population Normal (%),[3],96% and 98%
same,Population Pyknosed Nuclei (%),[3],10%
same,Population Tubulin-Different-Phenotype (%),[3],1%
same,Total Cell Count,[3],247 and 177
same,Population Apoptotic (%),[4],88% and 53%
same,Population Fragmented Nuclei (%),[4],26% and 16%
same,Population Healthy Nuclei (%),[4],64% and 72%
same,Population Hoechst High Intensity Objects (%),[4],2% and 0%
same,Population Membrane Permeable-Phenotype (%),[4],7%
same,Population Mitochondria Different-Phenotype (%),[4],3% and 6%
same,Population Normal (%),[4],97% and 100%
same,Population Pyknosed Nuclei (%),[4],8% and 11%
same,Population Tubulin-Different-Phenotype (%),[4],3% and 6%
same,Total Cell Count,[4],298 and 111
same,Population Apoptotic (%),[5],93% and 78%
same,Population Fragmented Nuclei (%),[5],16% and 11%
same,Population Healthy Nuclei (%),[5],74% and 79%
same,Population Hoechst High Intensity Objects (%),[5],2% and 3%
same,Population Membrane Permeable-Phenotype (%),[5],5% and 4%
same,Population Mitochondria Different-Phenotype (%),[5],1% and 3%
same,Population Normal (%),[5],97% and 96%
same,Population Pyknosed Nuclei (%),[5],8% and 9%
same,Population Tubulin-Different-Phenotype (%),[5],1% and 2%
same,Total Cell Count,[5],368 and 253
same,Population Apoptotic (%),[6],97% and 82%
same,Population Fragmented Nuclei (%),[6],19% and 16%
same,Population Healthy Nuclei (%),[6],68% and 73%
same,Population Hoechst High Intensity Objects (%),[6],2% and 1%
same,Population Membrane Permeable-Phenotype (%),[6],6% and 4%
same,Population Mitochondria Different-Phenotype (%),[6],2% and 1%
same,Population Normal (%),[6],97% and 98%
same,Population Pyknosed Nuclei (%),[6],12% and 10%
same,Population Tubulin-Different-Phenotype (%),[6],4% and 0%
same,Total Cell Count,[6],396 and 170
